# Calls of active or inactive are those of the source. No cut-off for these calls is given here.
# Columns and labels:
# Escherichia coli [1] = experiment: Ratio of MIC for Escherichia coli ATCC 25922 after 20 serial passages to MIC for Escherichia coli ATCC 25922; format: functional, organism-based
# Summary of the method: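 Sub-MIC serial passaging: after an initial broth microdilution MIC, cells grown at MIC/2 were transferred into a new MIC assay after each 24 h incubation, for 20 passages. MIC was plotted against days to follow resistance development. Passaging controls were norfloxacin for S. aureus and colistin for E. coli.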
# Staphylococcus aureus [2] = experiment: Antibacterial activity against Staphylococcus aureus; format: functional
# Summary of the method: (§1)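 Broth microdilution per CLSI in cation-adjusted Mueller-Hinton broth; 4-6 h cultures (~10⁸ CFU/mL) diluted to ~10⁶ CFU/mL and mixed 1:1 with twofold dilutions of water-dissolved compound (256 to 0.5 µg/mL). Incubated 16-20 h at 37 °C; MIC read visually. Each concentration run in duplicate, whole experiment repeated at least twice. MRSA, KPC and NDM-1 strains were clinical isolates.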
# Enterococcus faecalis [3] = experiment: Antibacterial activity against Enterococcus faecalis; format: functional; summary of the method: as §1
# Escherichia coli [4] = experiment: Antibacterial activity against Escherichia coli; format: functional; summary of the method: as §1
# Staphylococcus aureus [5] = experiment: Antibacterial activity against methicillin-resistant Staphylococcus aureus; format: functional
# [6] = Hemolytic activity in sheep RBC; format: ADME, cell-based, Ovis aries, Erythrocyte; conditions: sheep red blood cells (erythrocytes)
# Summary of the method: (§2)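 Sheep RBCs suspended at 5% in PBS; 150 µL added to 50 µL compound dilutions (5120 to 10 µg/mL series). Incubated 1 h at 37 °C, then centrifuged; supernatant absorbance read at 540 nm. Lysis (%) = (A−A0)/(Atotal−A0)×100, with untreated 5% RBC as A0 and 0.1% Triton X-100 as total.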
# Staphylococcus aureus [7] = experiment: Antibacterial activity against Staphylococcus aureus ATCC 29213 after 16 to 20 hrs by broth microdilution method; format: functional
# Summary of the method: (§3)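 CLSI broth microdilution in cation-adjusted Mueller-Hinton broth. A 4-6 h culture was diluted to about 10⁶ CFU/mL and mixed 1:1 with twofold compound dilutions (256–0.5 µg/mL before mixing) prepared from aqueous stocks. Plates were incubated at 37 °C for 16-20 h. Each concentration was tested in duplicate, and the experiment was repeated at least twice.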
# Enterococcus faecalis [8] = experiment: Antibacterial activity against Enterococcus faecalis after 16 to 20 hrs by broth microdilution method; format: functional; summary of the method: as §1
# Escherichia coli [9] = experiment: Antibacterial activity against Escherichia coli ATCC 25922 after 16 to 20 hrs by broth microdilution method; format: functional; summary of the method: as §1
# Salmonella enterica = experiment: Antibacterial activity against Salmonella enterica after 16 to 20 hrs by broth microdilution method; format: functional; summary of the method: as §1
# Staphylococcus aureus [10] = experiment: Antibacterial activity against methicillin-resistant Staphylococcus aureus after 16 to 20 hrs by broth microdilution method; format: functional; summary of the method: as §3
# Klebsiella pneumoniae [11] = experiment: Antibacterial activity against carbapenemase-producing Klebsiella pneumoniae after 16 to 20 hrs by broth microdilution method; format: functional; summary of the method: as §1
# Enterobacteriaceae [12] = experiment: Antibacterial activity against NDM-1-producing Enterobacteriaceae after 16 to 20 hrs by broth microdilution method; format: functional; summary of the method: as §1
# [13] = Hemolytic activity in sheep RBC after 1 hr; format: ADME, cell-based, Ovis aries, Erythrocyte; conditions: sheep red blood cells (erythrocytes); summary of the method: as §2
# Staphylococcus aureus [14] = experiment: Antibacterial activity against methicillin-resistant Staphylococcus aureus isolate M1 after 16 to 20 hrs by broth microdilution method; format: functional; summary of the method: as §3
# Staphylococcus aureus [15] = experiment: Antibacterial activity against methicillin-resistant Staphylococcus aureus isolate M2 after 16 to 20 hrs by broth microdilution method; format: functional; summary of the method: as §3
# Staphylococcus aureus [16] = experiment: Antibacterial activity against methicillin-resistant Staphylococcus aureus isolate M3 after 16 to 20 hrs by broth microdilution method; format: functional; summary of the method: as §3
# Staphylococcus aureus [17] = experiment: Antibacterial activity against methicillin-resistant Staphylococcus aureus isolate M4 after 16 to 20 hrs by broth microdilution method; format: functional; summary of the method: as §3
# Staphylococcus aureus [18] = experiment: Antibacterial activity against methicillin-resistant Staphylococcus aureus isolate M5 after 16 to 20 hrs by broth microdilution method; format: functional; summary of the method: as §3
# Staphylococcus aureus [19] = experiment: Antibacterial activity against methicillin-resistant Staphylococcus aureus isolate M6 after 16 to 20 hrs by broth microdilution method; format: functional; summary of the method: as §3
# Staphylococcus aureus [20] = experiment: Antibacterial activity against methicillin-resistant Staphylococcus aureus isolate M7 after 16 to 20 hrs by broth microdilution method; format: functional; summary of the method: as §3
# Staphylococcus aureus [21] = experiment: Antibacterial activity against methicillin-resistant Staphylococcus aureus isolate M8 after 16 to 20 hrs by broth microdilution method; format: functional; summary of the method: as §3
# Staphylococcus aureus [22] = experiment: Antibacterial activity against methicillin-resistant Staphylococcus aureus isolate M9 after 16 to 20 hrs by broth microdilution method; format: functional; summary of the method: as §3
# Staphylococcus aureus [23] = experiment: Antibacterial activity against methicillin-resistant Staphylococcus aureus isolate M10 after 16 to 20 hrs by broth microdilution method; format: functional; summary of the method: as §3
# Klebsiella pneumoniae [24] = experiment: Antibacterial activity against carbapenemase-producing Klebsiella pneumoniae isolate K1 after 16 to 20 hrs by broth microdilution method; format: functional; summary of the method: as §1
# Klebsiella pneumoniae [25] = experiment: Antibacterial activity against carbapenemase-producing Klebsiella pneumoniae isolate K2 after 16 to 20 hrs by broth microdilution method; format: functional; summary of the method: as §1
# Klebsiella pneumoniae [26] = experiment: Antibacterial activity against carbapenemase-producing Klebsiella pneumoniae isolate K3 after 16 to 20 hrs by broth microdilution method; format: functional; summary of the method: as §1
# Klebsiella pneumoniae [27] = experiment: Antibacterial activity against carbapenemase-producing Klebsiella pneumoniae isolate K4 after 16 to 20 hrs by broth microdilution method; format: functional; summary of the method: as §1
# Klebsiella pneumoniae [28] = experiment: Antibacterial activity against carbapenemase-producing Klebsiella pneumoniae isolate K5 after 16 to 20 hrs by broth microdilution method; format: functional; summary of the method: as §1
# Klebsiella pneumoniae [29] = experiment: Antibacterial activity against carbapenemase-producing Klebsiella pneumoniae isolate K6 after 16 to 20 hrs by broth microdilution method; format: functional; summary of the method: as §1
# Klebsiella pneumoniae [30] = experiment: Antibacterial activity against carbapenemase-producing Klebsiella pneumoniae isolate K7 after 16 to 20 hrs by broth microdilution method; format: functional; summary of the method: as §1
# Klebsiella pneumoniae [31] = experiment: Antibacterial activity against carbapenemase-producing Klebsiella pneumoniae isolate K8 after 16 to 20 hrs by broth microdilution method; format: functional; summary of the method: as §1
# Klebsiella pneumoniae [32] = experiment: Antibacterial activity against carbapenemase-producing Klebsiella pneumoniae isolate K9 after 16 to 20 hrs by broth microdilution method; format: functional; summary of the method: as §1
# Klebsiella pneumoniae [33] = experiment: Antibacterial activity against carbapenemase-producing Klebsiella pneumoniae isolate K10 after 16 to 20 hrs by broth microdilution method; format: functional; summary of the method: as §1
# Enterobacteriaceae [34] = experiment: Antibacterial activity against NDM-1-producing Enterobacteriaceae isolate N1 after 16 to 20 hrs by broth microdilution method; format: functional; summary of the method: as §1
# Enterobacteriaceae [35] = experiment: Antibacterial activity against NDM-1-producing Enterobacteriaceae isolate N2 after 16 to 20 hrs by broth microdilution method; format: functional; summary of the method: as §1
# Enterobacteriaceae [36] = experiment: Antibacterial activity against NDM-1-producing Enterobacteriaceae isolate N3 after 16 to 20 hrs by broth microdilution method; format: functional; summary of the method: as §1
# Enterobacteriaceae [37] = experiment: Antibacterial activity against NDM-1-producing Enterobacteriaceae isolate N4 after 16 to 20 hrs by broth microdilution method; format: functional; summary of the method: as §1
# Enterobacteriaceae [38] = experiment: Antibacterial activity against NDM-1-producing Enterobacteriaceae isolate N5 after 16 to 20 hrs by broth microdilution method; format: functional; summary of the method: as §1
# Enterobacteriaceae [39] = experiment: Antibacterial activity against NDM-1-producing Enterobacteriaceae isolate N6 after 16 to 20 hrs by broth microdilution method; format: functional; summary of the method: as §1
# Enterobacteriaceae [40] = experiment: Antibacterial activity against NDM-1-producing Enterobacteriaceae isolate N7 after 16 to 20 hrs by broth microdilution method; format: functional; summary of the method: as §1
# Enterobacteriaceae [41] = experiment: Antibacterial activity against NDM-1-producing Enterobacteriaceae isolate N8 after 16 to 20 hrs by broth microdilution method; format: functional; summary of the method: as §1
# Enterobacteriaceae [42] = experiment: Antibacterial activity against NDM-1-producing Enterobacteriaceae isolate N9 after 16 to 20 hrs by broth microdilution method; format: functional; summary of the method: as §1
# Enterobacteriaceae [43] = experiment: Antibacterial activity against NDM-1-producing Enterobacteriaceae isolate N10 after 16 to 20 hrs by broth microdilution method; format: functional; summary of the method: as §1
# Staphylococcus aureus [44] = experiment: Induction of cytoplasmic membrane depolarization in Staphylococcus aureus ATCC 29213 at 20 ug/ml measured every 2 mins for 12 mins by diSC35 staining based fluorescence assay; format: functional, organism-based
# Summary of the method: (§4)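 Mid-log cells (4–6 h) pelleted, washed and resuspended (~10^8 CFU/mL) in PBS for S. aureus, or in 5 mM HEPES, 5 mM glucose and 100 mM KCl (1:1:1) for E. coli. Preloaded with diSC35 (10 µM, 50 µL), 30 min for S. aureus and 40 min plus EDTA (200 µM, 50 µL) for E. coli. Baseline read 8 min (ex 622/em 670 nm), then compound added to 20 µg/mL final and read every 2 min for 12 min. Water control.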
# Escherichia coli [45] = experiment: Induction of cytoplasmic membrane depolarization in Escherichia coli ATCC 25922 at 20 ug/ml measured every 2 mins for 12 mins by diSC35 staining based fluorescence assay; format: functional, organism-based; summary of the method: as §4
# Staphylococcus aureus [46] = experiment: Induction of inner membrane permeabilization in Staphylococcus aureus ATCC 29213 at 20 ug/ml measured every 2 mins for 12 mins by propidium iodide staining based fluorescence assay; format: functional, organism-based
# Summary of the method: (§5)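 Mid-log cells (~10^8 CFU/mL) pre-incubated with propidium iodide (10 µM, 50 µL), 30 min for S. aureus and 40 min for E. coli. Fluorescence (ex 535/em 617 nm) read for 8 min, then compound added to 20 µg/mL final and monitored every 2 min for 12 min. Water-treated control.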
# Escherichia coli [47] = experiment: Induction of inner membrane permeabilization in Escherichia coli ATCC 25922 at 20 ug/ml measured every 2 mins for 12 mins by propidium iodide staining based fluorescence assay; format: functional, organism-based; summary of the method: as §5
# Escherichia coli [48] = experiment: Induction of outer membrane permeabilization in Escherichia coli ATCC 25922 at 20 ug/ml measured every 2 mins for 12 mins by NPN staining based fluorescence assay; format: functional, organism-based
# Summary of the method: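 Mid-log E. coli (~10^8 CFU/mL) in black plates pre-incubated about 40 min with NPN (10 µM, 50 µL). Baseline read 8 min (ex 350/em 420 nm), then compound added to 20 µg/mL final and fluorescence followed every 2 min for 12 min. Water-treated control.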
molecule,measurement,setting,value
COLISTIN,Ratio,Escherichia coli [1],32
H-GIGKFLKKAKKFGKAFVKLLKK-NH2,MIC,Staphylococcus aureus [2],8 to 16 µg/mL
same,MIC,Enterococcus faecalis [3],64 µg/mL
same,MIC,Escherichia coli [4],16 to 32 µg/mL
same,MIC,Staphylococcus aureus [5],16 to 32 µg/mL
same,HC50,[6],120 µg/mL
CCCCCCCN(CCCCCCC)C(=O)[C@@H](N)CCCCN.Cl.Cl,MIC,Staphylococcus aureus [7],8 µg/mL
same,MIC,Enterococcus faecalis [8],8 µg/mL
same,MIC,Escherichia coli [9],8 µg/mL
same,MIC,Salmonella enterica,16 µg/mL
same,MIC,Staphylococcus aureus [10],4 µg/mL
same,MIC,Klebsiella pneumoniae [11],16 µg/mL
same,MIC,Enterobacteriaceae [12],16 µg/mL
same,HC50 at 1 h,[13],434 µg/mL
same,MIC,Staphylococcus aureus [14],8 µg/mL
same,MIC,Staphylococcus aureus [15],16 µg/mL
same,MIC,Staphylococcus aureus [16],16 µg/mL
same,MIC,Staphylococcus aureus [17],16 µg/mL
same,MIC,Staphylococcus aureus [18],8 µg/mL
same,MIC,Staphylococcus aureus [19],4 µg/mL
same,MIC,Staphylococcus aureus [20],4 µg/mL
same,MIC,Staphylococcus aureus [21],8 µg/mL
same,MIC,Staphylococcus aureus [22],4 µg/mL
same,MIC,Staphylococcus aureus [23],4 µg/mL
same,MIC,Klebsiella pneumoniae [24],16 µg/mL
same,MIC,Klebsiella pneumoniae [25],16 µg/mL
same,MIC,Klebsiella pneumoniae [26],16 µg/mL
same,MIC,Klebsiella pneumoniae [27],16 µg/mL
same,MIC,Klebsiella pneumoniae [28],16 µg/mL
same,MIC,Klebsiella pneumoniae [29],16 µg/mL
same,MIC,Klebsiella pneumoniae [30],16 µg/mL
same,MIC,Klebsiella pneumoniae [31],16 µg/mL
same,MIC,Klebsiella pneumoniae [32],16 µg/mL
same,MIC,Klebsiella pneumoniae [33],16 µg/mL
same,MIC,Enterobacteriaceae [34],32 µg/mL
same,MIC,Enterobacteriaceae [35],32 µg/mL
same,MIC,Enterobacteriaceae [36],32 µg/mL
same,MIC,Enterobacteriaceae [37],32 µg/mL
same,MIC,Enterobacteriaceae [38],16 µg/mL
same,MIC,Enterobacteriaceae [39],16 µg/mL
same,MIC,Enterobacteriaceae [40],32 µg/mL
same,MIC,Enterobacteriaceae [41],32 µg/mL
same,MIC,Enterobacteriaceae [42],16 µg/mL
same,MIC,Enterobacteriaceae [43],16 µg/mL
same,Activity,Staphylococcus aureus [44],Active
same,Activity,Escherichia coli [45],Active
same,Activity,Staphylococcus aureus [46],Active
same,Activity,Escherichia coli [47],Active
same,Activity,Escherichia coli [48],Active
